ChEMBL document CHEMBL3120163, “Octulosonic acid derivatives from Roman chamomile (Chamaemelum nobile) with activities against inflammation and metabolic disorder” (J Nat Prod, 2014)
pIC50: −log10 of the molar value.

What was measured:
[1] = Inhibition of PMA-induced NFkappaB transcriptional activity in human SW1353 cells treated for 30 mins followed by PMA challenge measured after 6 to 8 hrs by luciferase reporter gene assay; assay type: cell-based; conditions: for pIC50: Homo sapiens, SW1353, read-out: IC50; for IC50: sw1353
In short: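 After 24 h they were pretreated with compound for 30 min, then stimulated with PMA 70 ng/mL for 6−8 h. Percent decrease in luciferase is relative to vehicle. Positive control: parthenolide.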

[2] = target: T1, Nitric oxide synthase, inducible (Mus musculus, UniProt P29477); test: Inhibition of iNOS in mouse RAW264.7 cells assessed as LPS-induced nitric oxide production treated for 30 mins followed by LPS challenge measured after 24 hrs by Griess reagent method; assay type: cell-based; conditions: for IC50: raw264.7
T1 sequence (P29477 whole entry): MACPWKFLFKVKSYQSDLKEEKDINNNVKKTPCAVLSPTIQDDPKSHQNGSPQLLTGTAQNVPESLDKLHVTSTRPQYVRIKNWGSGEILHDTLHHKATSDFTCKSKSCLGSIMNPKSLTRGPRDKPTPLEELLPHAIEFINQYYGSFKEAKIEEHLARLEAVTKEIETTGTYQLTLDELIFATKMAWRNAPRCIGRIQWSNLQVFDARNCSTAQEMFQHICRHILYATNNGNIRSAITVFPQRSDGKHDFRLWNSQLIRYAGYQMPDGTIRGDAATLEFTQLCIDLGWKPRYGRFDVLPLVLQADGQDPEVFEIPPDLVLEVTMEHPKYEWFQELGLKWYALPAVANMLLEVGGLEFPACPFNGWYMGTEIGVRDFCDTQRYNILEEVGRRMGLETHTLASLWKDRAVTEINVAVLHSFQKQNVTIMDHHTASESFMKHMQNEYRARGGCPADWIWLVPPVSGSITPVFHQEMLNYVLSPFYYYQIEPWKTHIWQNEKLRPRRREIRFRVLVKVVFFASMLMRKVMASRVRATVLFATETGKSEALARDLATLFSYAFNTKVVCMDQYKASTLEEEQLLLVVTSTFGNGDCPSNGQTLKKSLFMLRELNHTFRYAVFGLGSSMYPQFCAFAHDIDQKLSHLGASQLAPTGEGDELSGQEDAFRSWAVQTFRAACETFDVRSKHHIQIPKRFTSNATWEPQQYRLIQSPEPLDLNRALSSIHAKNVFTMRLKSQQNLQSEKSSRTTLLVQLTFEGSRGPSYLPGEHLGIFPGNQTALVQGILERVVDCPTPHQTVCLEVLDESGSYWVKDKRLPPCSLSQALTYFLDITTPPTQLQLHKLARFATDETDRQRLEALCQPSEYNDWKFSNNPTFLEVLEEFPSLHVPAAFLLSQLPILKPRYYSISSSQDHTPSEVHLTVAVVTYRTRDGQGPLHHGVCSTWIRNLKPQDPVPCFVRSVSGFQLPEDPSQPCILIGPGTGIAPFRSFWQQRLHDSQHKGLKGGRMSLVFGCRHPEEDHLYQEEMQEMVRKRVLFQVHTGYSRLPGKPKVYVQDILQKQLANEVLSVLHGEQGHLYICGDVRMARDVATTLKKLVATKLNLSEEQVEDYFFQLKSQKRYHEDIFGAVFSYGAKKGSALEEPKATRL
In short: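 RAW264.7 macrophages were grown in phenol red-free RPMI with 10% bovine calf serum. Cells were seeded at 100 000 per well and grown 24 h to at least 75% confluency. Compound was added 30 min before LPS 5 μg/mL, then incubated 24 h. Supernatant nitrite was measured by Griess reagent; percent inhibition is versus vehicle, with IC50 from dose-response curves. Positive control: parthenolide.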

[3] = target: T2, Peroxisome proliferator-activated receptor alpha (Homo sapiens) (UniProt Q07869); test: Activation of PPARalpha in human HepG2 cells at 25 uM after 24 hrs by luciferase reporter gene assay relative to vehicle-treated control; assay type: cell-based
T2 sequence (whole entry): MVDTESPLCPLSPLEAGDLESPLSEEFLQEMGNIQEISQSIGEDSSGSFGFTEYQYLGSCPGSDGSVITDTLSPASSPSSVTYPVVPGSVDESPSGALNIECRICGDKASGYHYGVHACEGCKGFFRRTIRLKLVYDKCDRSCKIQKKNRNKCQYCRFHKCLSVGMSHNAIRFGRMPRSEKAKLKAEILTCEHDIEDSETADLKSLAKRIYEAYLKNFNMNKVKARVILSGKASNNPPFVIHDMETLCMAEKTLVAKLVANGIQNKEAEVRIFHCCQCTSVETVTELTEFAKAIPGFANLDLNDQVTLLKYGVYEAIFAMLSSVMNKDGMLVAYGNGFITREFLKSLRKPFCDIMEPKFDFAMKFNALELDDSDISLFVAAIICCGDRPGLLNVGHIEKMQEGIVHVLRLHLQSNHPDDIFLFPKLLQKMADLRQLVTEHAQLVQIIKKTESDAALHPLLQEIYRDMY
In short: (§1)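 HepG2 cells in DMEM with 10% FBS were electroporated at 160 V with a single 70 ms pulse. Plasmid pairs were pSG5-PPARα + PPRE X3-tk-luc, pCMV-rPPARγ + pPPREaP2-tk-luc, or pCMX-hLXRα + LXRE-tk-luc. Cells were seeded at 5 × 10^4 per well, grown 24 h, then dosed. After 24 h the cells were lysed and luciferase read. Fold induction is versus vehicle. Positive controls: ciprofibrate, rosiglitazone, 25-hydroxycholesterol.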

[4] = target: T3, Peroxisome proliferator-activated receptor gamma (Homo sapiens) (UniProt P37231); test: Activation of PPARgamma in human HepG2 cells at 25 uM after 24 hrs by luciferase reporter gene assay relative to vehicle-treated control; assay type: cell-based; in short: as §1
T3 sequence (whole entry): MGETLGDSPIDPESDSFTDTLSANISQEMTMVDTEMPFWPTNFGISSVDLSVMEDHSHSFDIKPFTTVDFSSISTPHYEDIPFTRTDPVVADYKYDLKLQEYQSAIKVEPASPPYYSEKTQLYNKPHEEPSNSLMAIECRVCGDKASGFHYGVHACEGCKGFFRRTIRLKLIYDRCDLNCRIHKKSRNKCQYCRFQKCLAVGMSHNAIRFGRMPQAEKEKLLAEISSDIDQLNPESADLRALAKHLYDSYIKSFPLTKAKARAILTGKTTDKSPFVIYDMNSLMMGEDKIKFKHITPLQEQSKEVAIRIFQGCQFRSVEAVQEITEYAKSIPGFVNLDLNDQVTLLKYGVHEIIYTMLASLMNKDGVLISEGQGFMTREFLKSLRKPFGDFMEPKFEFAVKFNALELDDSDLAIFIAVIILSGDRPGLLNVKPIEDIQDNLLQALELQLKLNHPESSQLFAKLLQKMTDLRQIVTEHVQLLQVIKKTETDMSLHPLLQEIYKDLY

[5] = target: T4, Oxysterols receptor LXR-alpha (Homo sapiens) (UniProt Q13133); test: Activation of LXRalpha in human HepG2 cells at 25 uM after 24 hrs by luciferase reporter gene assay relative to vehicle-treated control; assay type: cell-based
T4 sequence (whole entry): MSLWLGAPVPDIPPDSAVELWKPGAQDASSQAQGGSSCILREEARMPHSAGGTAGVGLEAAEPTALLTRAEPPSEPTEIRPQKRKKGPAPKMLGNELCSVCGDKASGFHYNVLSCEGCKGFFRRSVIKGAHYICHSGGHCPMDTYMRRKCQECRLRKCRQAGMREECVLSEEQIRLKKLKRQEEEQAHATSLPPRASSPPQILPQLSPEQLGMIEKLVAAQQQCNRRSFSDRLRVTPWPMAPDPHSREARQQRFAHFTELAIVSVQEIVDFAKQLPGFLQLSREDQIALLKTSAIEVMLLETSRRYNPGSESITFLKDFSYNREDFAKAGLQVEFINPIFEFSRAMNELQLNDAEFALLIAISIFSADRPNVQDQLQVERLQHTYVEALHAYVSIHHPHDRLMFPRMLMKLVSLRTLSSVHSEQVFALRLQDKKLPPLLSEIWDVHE
In short: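 HepG2 cells in DMEM with 10% FBS, electroporated (160 V, single 70 ms pulse) with pCMX-hLXRα plus LXRE-tk-luc plasmids; plated at 5 × 10^4 cells/well and grown 24 h. Treated with test compounds for 24 h, then lysed for luciferase read-out. Fold induction calculated against vehicle control; 25-hydroxycholesterol as positive control.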

[6] = target: T5, Growth/differentiation factor 15 (Homo sapiens) (UniProt Q99988); test: Activation of NAG-1 in human SW1353 cells at 20 uM after 24 hrs by luciferase reporter gene assay relative to vehicle-treated control; assay type: cell-based
T5 sequence (whole entry): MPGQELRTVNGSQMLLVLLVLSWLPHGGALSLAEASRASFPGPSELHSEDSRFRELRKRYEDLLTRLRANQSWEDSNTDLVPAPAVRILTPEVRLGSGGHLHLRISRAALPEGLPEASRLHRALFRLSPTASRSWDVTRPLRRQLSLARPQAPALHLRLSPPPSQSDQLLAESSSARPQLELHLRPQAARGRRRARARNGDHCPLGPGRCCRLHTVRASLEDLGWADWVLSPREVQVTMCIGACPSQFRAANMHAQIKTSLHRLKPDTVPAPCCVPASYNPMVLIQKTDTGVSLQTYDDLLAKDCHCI
In short: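 SW1353 chondrosarcoma cells in DMEM/F12 with 10% FBS were electroporated (160 V, one 70 ms pulse) with 25 μg […]. Cells were seeded at 1 × 10^5 per well, then dosed 24 h later for 24 h. Luciferase light output gave fold induction versus vehicle. Positive control: diclofenac.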

HepG2 [7] = test: Cytotoxicity against human HepG2 cells up to 50 uM after 48 hrs by neutral red assay; assay type: cell-based; conditions: hepg2, 48 h
HepG2 [8] = test: Antioxidant activity in human HepG2 cells assessed as inhibition of ABAP-induced intracellular peroxyl radical scavenging activity by measuring ROS production measured every 5 mins for 1 hr by fluorescence assay
RAW264.7 = test: Cytotoxicity against mouse RAW264.7 cells up to 50 uM after 48 hrs by neutral red assay; assay type: cell-based; conditions: raw264.7, 48 h

Q: Which results are given for `C=C1C(=O)O[C@@H]2C3O[C@]3(C)CC/C=C(\C)CC[C@@H]12` (some centres not stated)?
A: pIC50 [1]: 5.79; pIC50 ([2]; read-out: IC50): 5.98

Q: With `CC(C)(Oc1ccc(C2CC2(Cl)Cl)cc1)C(=O)O` (configuration not stated) as the compound, how does the fold change (FC) [3] read?
A: 4.35

Q: For `CC1(COc2ccc(CC3SC(=O)NC3=O)cc2)CCCCC1` (configuration not stated), which fold change (FC) [4] is on record?
A: 3.65

Q: For `C[C@H](CCCC(C)(C)O)[C@H]1CC[C@H]2[C@@H]3CC=C4C[C@@H](O)CC[C@]4(C)[C@H]3CC[C@]12C`, which fold change (FC) [5] is on record?
A: 4.67

Q: For `O=C(O)Cc1ccccc1Nc1c(Cl)cccc1Cl`, which fold change (FC) [6] is on record?
A: 2.65

Q: With `COC(=O)[C@]12C[C@@H](OC(=O)/C=C/c3ccc(O)c(O)c3)[C@@H](OC(=O)/C=C/c3ccc(O)c(O)c3)[C@@H](O1)[C@@H](COC(=O)/C=C/c1ccc(O)c(O)c1)O2` (relative stereo) as the compound, how does the Activity (HepG2 [7]) read?
A: Non-toxic

Q: And the pIC50 [1]?
A: 4.38

Q: What about the IC50 [2] of the same compound?
A: Not Active

Q: What about the pIC50 (HepG2 [8]) of the same compound?
A: 4.59

Q: And the Activity (RAW264.7)?
A: Non-toxic

Q: Which Activity (HepG2 [7]) does the source give for `COC(=O)[C@]12C[C@@H](OC(=O)/C=C/c3ccc(O)c(O)c3)[C@@H](O)[C@H](O1)[C@@H](COC(=O)/C=C/c1ccc(O)c(O)c1)O2` (relative stereo) here?
A: Non-toxic

Q: And the IC50 [1]?
A: Not Active

Q: What about the IC50 [2] of the same compound?
A: Not Active

Q: What about the pIC50 (HepG2 [8]) of the same compound?
A: 4.46

Q: What about the Activity (RAW264.7) of the same compound?
A: Non-toxic

Q: Which Activity (HepG2 [7]) does the source give for `COC(=O)[C@]12C[C@@H](O)[C@@H](O)[C@H](O1)[C@@H](COC(=O)/C=C/c1ccc(O)c(O)c1)O2` (relative stereo) here?
A: Non-toxic

Q: And the IC50 [1]?
A: Not Active

Q: And the IC50 [2]?
A: Not Active

Q: What about the pIC50 (HepG2 [8]) of the same compound?
A: 4.07

Q: And the Activity (RAW264.7)?
A: Non-toxic

Q: Which Activity (HepG2 [7]) does the source give for `O=C(/C=C/c1ccc(O)c(O)c1)OC[C@H]1O[C@@]2(C(=O)O)C[C@@H](OC(=O)/C=C/c3ccc(O)c(O)c3)[C@@H](OC(=O)/C=C/c3ccc(O)c(O)c3)[C@H]1O2` (relative stereo) here?
A: Non-toxic

Q: And the IC50 [1]?
A: Not Active

Q: And the IC50 [2]?
A: Not Active

Q: What about the pIC50 (HepG2 [8]) of the same compound?
A: 4.23

Q: What about the Activity (RAW264.7) of the same compound?
A: Non-toxic

Q: For `O=C(/C=C/c1ccc(O)c(O)c1)OC[C@H]1O[C@@]2(C(=O)O)C[C@@H](OC(=O)/C=C/c3ccc(O)c(O)c3)[C@@H](O)[C@@H]1O2` (relative stereo), which Activity (HepG2 [7]) is on record?
A: Non-toxic

Q: And the IC50 [1]?
A: Not Active

Q: And the IC50 [2]?
A: Not Active

Q: What about the pIC50 (HepG2 [8]) of the same compound?
A: 4.10

Q: What about the Activity (RAW264.7) of the same compound?
A: Non-toxic

Q: What does the source list for `O=C(/C=C/c1ccc(O)c(O)c1)OC[C@H]1O[C@@]2(C(=O)O)C[C@@H](O)[C@@H](O)[C@@H]1O2` (relative stereo)?
A: Activity (HepG2 [7]): Non-toxic; IC50 [1]: Not Active; IC50 [2]: Not Active; pIC50 (HepG2 [8]): < 4.00; Activity (RAW264.7): Non-toxic

Q: With `O=c1c(O)c(-c2ccc(O)c(O)c2)oc2cc(O)cc(O)c12` [QUERCETIN] as the compound, how does the pIC50 (HepG2 [8]) read?
A: 4.96
